Measured values pooled from the literature.
Lines come from different studies, so protocols differ.
Target: Activin receptor type-2B (ACVR2B, Homo sapiens, UniProt Q13705)

Cc1c[nH]c2nccc(Oc3c(F)cc(Nc4cc(Cl)nc(N)n4)cc3F)c12 — remaining binding (cell-free assay; competition with immobilised ligand; 0.1 µM): 100%
F[C@@H]1CCN(c2nccc(-c3cnn4ncccc34)n2)C1 — remaining binding (binding; 1 µM): 100%
O=C(c1ccc(Nc2ncc(Cl)c(-c3ccc(Cl)s3)n2)cc1)N1CCC(N2CCCC2)CC1 — remaining binding (binding; competition with immobilised ligand; 1 µM): 77%
CN(C)c1nccc(-c2cnc3ncccn23)n1 — remaining binding (binding; 1 µM): 100%
O=C1CCc2cc(Nc3cc(OC4CCOCC4)c([N+](=O)[O-])cc3Cl)ccc2N1 — remaining binding (cell-free assay; competition with immobilised ligand; 1 µM): 89%
O=C(Nc1c[nH]nc1C(=O)NC1CCNCC1)c1cc(F)cc(F)c1 — remaining binding (binding; competition with immobilised ligand; 1 µM): 100%
Nc1ncc2c(n1)-c1c([nH]c3ccc(C#CC4CC4)cc13)CCCC2 — remaining binding (binding; competition with immobilised ligand; 1 µM): 89%
CN(C)c1ncc(F)c(-c2cnn3ncccc23)n1 — remaining binding (binding; competition with immobilised ligand; 1 µM): 95%
COc1cnc(Nc2cccc(S(N)(=O)=O)c2)nc1N1CCN(c2ccccc2)CC1 — remaining binding (binding; competition with immobilised ligand; 1 µM): 100%
O=c1nc(-c2ccccn2)sc2ccccc12 — remaining binding (binding; competition with immobilised ligand; 1 µM): 100%
c1cnn2ncc(-c3ccnc(N4CCC45COC5)n3)c2c1 — remaining binding (binding; 1 µM): 90%
Cc1nc(C2CCN(C(=O)c3ccc(OC(F)(F)F)cc3N)CC2)c2ncc(N3CCN(C)CC3)cc2n1 — remaining binding (cell-free assay; competition with immobilised ligand; 1 µM): 100%
O=C(NCCCN1CCOCC1)c1ccc(Nc2ncc(Cl)c(-c3ccc(Cl)s3)n2)cc1 — remaining binding (binding; competition with immobilised ligand; 1 µM): 81%
FC(F)(F)Oc1cccc(-c2cnc3ccc(-c4ccncc4)nn23)c1 — remaining binding (cell-free assay; competition with immobilised ligand; 5 µM): 46%
O=C(c1ccc(Nc2nccc(-c3cc4ccccc4s3)n2)cc1)N1CCC(N2CCCC2)CC1 — remaining binding (binding; competition with immobilised ligand; 1 µM): 88%
CCN1CCN(Cc2ccc(C(=O)Nc3ccc(C)c(Oc4ccc5c(c4)CC(=O)N5)c3)cc2C(F)(F)F)CC1 — remaining binding (binding; competition with immobilised ligand; 1 µM): 100%
CC(=O)N1CCC(c2ccc(C(=O)NC(=N)N)cc2C(F)(F)F)CC1 — remaining binding (binding; competition with immobilised ligand; 1 µM): 100%
CN(c1nccc(-c2cnn3ncccc23)n1)C1CC1 — remaining binding (binding; 1 µM): 100%
O=C(Nc1cccnn1)N1CC(C/C=C/c2cncc(Oc3ccc(C(F)(F)F)cn3)n2)C1 — remaining binding (cell-free assay; competition with immobilised ligand; 1 µM): 98%
N[C@@H]1CCN(c2nccc(-c3cnn4ncccc34)n2)C1 — remaining binding (binding; 1 µM): 100%
